ChEMBL document CHEMBL2396529, “Synthesis and anticancer mechanism investigation of dual Hsp27 and tubulin inhibitors” (J Med Chem, 2013)
Each block holds one molecule with its values, some of them ahead of it. Calls of active or inactive are those of the source. No cut-off for these calls is given here.

Key:
[1] = tested on: SK-BR-3; test: Antiproliferative activity against human SKBR3 cells after 48 hrs by MTT assay; assay type: functional, cell-based; conditions: SK-BR-3, 48 h
Outline: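 MTT assay on SKBR-3 cells (RPMI 1640, 10% heat-inactivated FBS, 37 °C, 5% CO2), seeded 24 h before dosing, then exposed 48 h to a concentration series in DMSO (final ≤0.1%) with vehicle-matched controls. Afterwards 0.5 mg/mL MTT for 2 h, formazan dissolved in DMSO, A570 read, six replicates. IC50 from nonlinear regression.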

[2] = tested on: SK-BR-3; test: Effect on HSP70 protein level human SKBR3 cells at 5 to 15 nM after 24 hrs by Western blotting analysis; assay type: functional, cell-based
[3] = tested on: SK-BR-3; test: Effect on EIF4E protein level human SKBR3 cells at 5 to 15 nM after 24 hrs by Western blotting analysis; assay type: functional, cell-based
[4] = tested on: SK-BR-3; test: Effect on STAT3 protein level human SKBR3 cells at 5 to 15 nM after 24 hrs by Western blotting analysis; assay type: functional, cell-based
[5] = tested on: SK-BR-3; test: Effect on HER2 protein level human SKBR3 cells at 5 to 15 nM after 24 hrs by Western blotting analysis; assay type: functional, cell-based
[6] = tested on: SK-BR-3; test: Induction of HSP27 phosphorylation in human SKBR3 cells at 5 to 15 nM after 24 hrs by Western blotting analysis; assay type: functional, cell-based
Outline: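 SKBR-3 cells exposed to 5, 10 and 15 nM for 24 h against DMSO, then lysed, sonicated and spun at 12000g for 10 min. 30 μg protein run on 10% SDS-PAGE and transferred to PVDF. Blocked with 5% milk in PBST, probed with specific primary antibodies and an HRP secondary. pHsp27 bands quantified and normalised to β-actin.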

[7] = biological target: Heat shock protein beta-1 (Homo sapiens) (UniProt P04792); test: Inhibition of HSP27 (unknown origin) assessed as increase in DTT-induced insulin B chain aggregation at 10 uM incubated for 5 mins prior to DTT-treatment measured after 30 mins by spectrophotometric analysis relative to control
Heat shock protein beta-1 (Homo sapiens), sequence (P04792 whole entry): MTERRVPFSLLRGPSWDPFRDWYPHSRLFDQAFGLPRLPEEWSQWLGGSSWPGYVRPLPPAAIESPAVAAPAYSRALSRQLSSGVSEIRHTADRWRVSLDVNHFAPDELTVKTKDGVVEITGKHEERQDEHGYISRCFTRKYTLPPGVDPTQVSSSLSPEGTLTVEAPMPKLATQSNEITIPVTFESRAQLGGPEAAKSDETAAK

[8] = species: Bos taurus; test: Inhibition of bovine brain tubulin polymerization after 20 mins by spectrophotometric analysis in presence of GTP
[9] = tested on: SK-BR-3; test: Induction of apoptosis in human SKBR3 cells assessed as increase in cleaved PARP protein level at 5 to 15 nM after 24 hrs by Western blotting analysis; assay type: functional, cell-based
Outline: (§1)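 SKBR-3 cells treated 24 h with 5, 10 and 15 nM against DMSO. Lysates (60 μg protein) resolved on 10% SDS-PAGE, transferred to PVDF, blocked in 5% milk/PBST and immunoblotted for cleaved caspase 3 and cleaved PARP with an HRP secondary.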

[10] = tested on: SK-BR-3; test: Induction of apoptosis in human SKBR3 cells assessed as increase in cleaved caspase-3 protein level at 5 to 15 nM after 24 hrs by Western blotting analysis; assay type: functional, cell-based; outline: as §1
[11] = tested on: SK-BR-3; test: Cell cycle arrest in human SKBR3 cells assessed as accumulation at G2/M phase at 5 nM after 24 hrs by propidium iodide staining-based FACS flow cytometric analysis (reference value: 10.77%); assay type: functional
[12] = tested on: SK-BR-3; test: Cell cycle arrest in human SKBR3 cells assessed as accumulation at G2/M phase at […] after 24 hrs by propidium iodide staining-based FACS flow cytometric analysis (reference value: 10.77%); assay type: functional
[13] = tested on: SK-BR-3; test: Cell cycle arrest in human SKBR3 cells assessed as accumulation at G2/M phase at 1 nM after 24 hrs by propidium iodide staining-based FACS flow cytometric analysis (reference value: 10.77%); assay type: functional
[14] = tested on: SK-BR-3; test: Cell cycle arrest in human SKBR3 cells assessed as accumulation at S phase at 5 nM after 24 hrs by propidium iodide staining-based FACS flow cytometric analysis (reference value: 16.34%); assay type: functional
[15] = tested on: SK-BR-3; test: Cell cycle arrest in human SKBR3 cells assessed as accumulation at S phase at […] after 24 hrs by propidium iodide staining-based FACS flow cytometric analysis (reference value: 16.34%); assay type: functional
[16] = tested on: SK-BR-3; test: Cell cycle arrest in human SKBR3 cells assessed as accumulation at S phase at 1 nM after 24 hrs by propidium iodide staining-based FACS flow cytometric analysis (reference value: 16.34%); assay type: functional
[17] = tested on: SK-BR-3; test: Cell cycle arrest in human SKBR3 cells assessed as accumulation at G1 phase at 5 nM after 24 hrs by propidium iodide staining-based FACS flow cytometric analysis (reference value: 69.63%); assay type: functional
[18] = tested on: SK-BR-3; test: Cell cycle arrest in human SKBR3 cells assessed as accumulation at G1 phase at […] after 24 hrs by propidium iodide staining-based FACS flow cytometric analysis (reference value: 69.63%); assay type: functional
[19] = tested on: SK-BR-3; test: Cell cycle arrest in human SKBR3 cells assessed as accumulation at G1 phase at 1 nM after 24 hrs by propidium iodide staining-based FACS flow cytometric analysis (reference value: 69.63%); assay type: functional
[20] = tested on: SK-BR-3; test: Cell cycle arrest in human SKBR3 cells assessed as accumulation at subG1 phase at 5 nM after 24 hrs by propidium iodide staining-based FACS flow cytometric analysis (reference value: 3.23%); assay type: functional
[21] = tested on: SK-BR-3; test: Cell cycle arrest in human SKBR3 cells assessed as accumulation at subG1 phase at […] after 24 hrs by propidium iodide staining-based FACS flow cytometric analysis (reference value: 3.23%); assay type: functional
[22] = tested on: SK-BR-3; test: Cell cycle arrest in human SKBR3 cells assessed as accumulation at subG1 phase at 1 nM after 24 hrs by propidium iodide staining-based FACS flow cytometric analysis (reference value: 3.23%); assay type: functional
[23] = species: Bos taurus; test: Inhibition of bovine brain tubulin polymerization at 1 uM after 15 mins by spectrophotometric analysis relative to control in presence of GTP
[24] = species: Bos taurus; test: Inhibition of bovine brain tubulin polymerization at 10 nM after 15 mins by spectrophotometric analysis relative to control in presence of GTP
[25] = species: Bos taurus; test: Inhibition of bovine brain tubulin polymerization at 100 nM after 15 mins by spectrophotometric analysis relative to control in presence of GTP
[26] = species: Bos taurus; conditions: 100 uM

Compound: COc1ccc(C(=O)Nc2ccc(N(C)S(=O)(=O)C(F)(F)F)c(OCc3cc(OC)ccc3OC)c2)cc1
IC50 [1]: 0.11 µM

Compound: COc1ccc(C(=O)Nc2ccc(N(C)S(C)(=O)=O)c(OCc3cc(OC)ccc3OC)c2)cc1
Activity [2]: inactive | Activity [3]: inactive | Activity [4]: inactive | Activity [5]: inactive | Activity [6]: Active | inhibition [7]: 9% | inhibition [8]: Dose-dependent effect | Activity [9]: Active | Activity [10]: Active | Activity [11]: 25.47% | Activity [12]: 28.57% | Activity [13]: 12.78% | Activity [14]: 8.83% | Activity [15]: 8.92% | Activity [16]: 8.71% | Activity [17]: 32.02% | Activity [18]: 34.91% | Activity [19]: 61.21% | Activity [20]: 33.54% | Activity [21]: 27.43% | Activity [22]: 17.1% | IC50 [1]: 0.00256 µM | inhibition [23]: 66% | inhibition [24]: 5% | inhibition [25]: 19%

Compound: COc1ccc(C(=O)Nc2ccc(N(C)S(C)(=O)=O)c(OCc3cc(Cl)ccc3Cl)c2)cc1OC
IC50 [1]: 3.73 µM

Compound: Cc1ccc(C(F)(F)F)cc1COc1cc(NC(=O)c2ccc3c(c2)OCO3)ccc1N(C)S(C)(=O)=O
IC50 [1]: 14.7 µM

Compound: COc1ccc(OC)c(COc2cc(NC(=O)c3ccc(I)cc3)ccc2NS(C)(=O)=O)c1
IC50 [1]: 0.0118 µM

Compound: CCCCCCOc1cc(NC(=O)c2ccc3c(c2)OCO3)ccc1N(C)S(C)(=O)=O
IC50 [1]: 28.8 µM

Compound: CS(=O)(=O)Nc1ccc([N+](=O)[O-])cc1Oc1ccccc1 [NIMESULIDE]
inhibition [7]: inactive | IC50 [1]: 100 µM | inhibition [26]: 14%

Compound: COc1ccc(OC)c(COc2cc(NC(=O)c3ccc(Br)cc3)ccc2N(C)S(=O)(=O)C(F)(F)F)c1
IC50 [1]: 0.47 µM

Compound: COc1ccc(C(=O)Nc2ccc(N(C)S(=O)(=O)C(F)(F)F)c(OCc3cc(C)ccc3C)c2)cc1OC
IC50 [1]: 39.3 µM

Compound: COc1ccc(C(=O)Nc2ccc(NS(C)(=O)=O)c(OCc3cc(OC)ccc3OC)c2)cc1
IC50 [1]: 0.0134 µM

Compound: Cc1ccc(C)c(COc2cc(NC(=O)c3ccc4ccccc4c3)ccc2N(C)S(=O)(=O)C(F)(F)F)c1
IC50 [1]: 41.4 µM

Compound: CCCCCCOc1cc(NC(=O)c2ccc(Br)cc2)ccc1N(C)S(C)(=O)=O
IC50 [1]: 39.9 µM

Compound: Cc1ccc(C(F)(F)F)cc1COc1cc(NC(=O)c2ccc3ccccc3c2)ccc1N(C)S(C)(=O)=O
IC50 [1]: 18.4 µM

Compound: COc1ccc(C(=O)Nc2ccc(N(C)S(C)(=O)=O)c(OCc3cc(C(F)(F)F)ccc3C)c2)cc1OC
IC50 [1]: 16.9 µM

Compound: CCCCCCOc1cc(NC(=O)c2ccc(I)cc2)ccc1N(C)S(C)(=O)=O
IC50 [1]: 12.7 µM

Compound: COc1ccc(OC)c(COc2cc(NC(=O)c3ccc(OC)c(OC)c3)ccc2N(C)S(C)(=O)=O)c1
IC50 [1]: 0.00261 µM

Continued, values first:

IC50 [1]: 36.4 µM
Compound: Cc1ccc(C)c(COc2cc(NC(=O)c3ccc(Br)cc3)ccc2N(C)S(=O)(=O)C(F)(F)F)c1

IC50 [1]: 3.5 µM
Compound: Cc1ccc(C(F)(F)F)cc1COc1cc(NC(=O)c2ccc(I)cc2)ccc1N(C)S(C)(=O)=O

inhibition [7]: 28%
Compound: Cc1ccc(C)c(COc2cc(NC(=O)c3ccc(I)cc3)ccc2N(C)S(C)(=O)=O)c1

IC50 [1]: 0.66 µM
Compound: CN(c1ccc(NC(=O)c2ccc(I)cc2)cc1OCc1cc(Cl)ccc1Cl)S(C)(=O)=O

IC50 [1]: 2.29 µM
Compound: CN(c1ccc(NC(=O)c2ccc(Br)cc2)cc1OCc1cc(Cl)ccc1Cl)S(C)(=O)=O

IC50 [1]: 0.49 µM
Compound: COc1ccc(C(=O)Nc2ccc(N(C)S(C)(=O)=O)c(OCc3cc(Cl)ccc3Cl)c2)cc1

IC50 [1]: 13.5 µM
Compound: Cc1ccc(C)c(COc2cc(NC(=O)c3ccc(I)cc3)ccc2N(C)S(=O)(=O)C(F)(F)F)c1
